The results in this text go back to ChEMBL document CHEMBL1143805, “Synthesis and antimicrobial activities of some novel 1,2,4-triazolo[3,4-b]-1,3,4-thiadiazoles and 1,2,4-triazolo[3,4-b]-1,3,4-thiadiazines carrying thioalkyl and sulphonyl phenoxy moieties” (2007).

Converted amounts (≈) assume the structure as drawn.

One experiment has as its system Klebsiella pneumoniae. The experiment in a line: Antibacterial activity against Klebsiella pneumoniae. The settings on record: for MIC: Klebsiella pneumoniae. The class given is functional. The method in brief:
(§1)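 MIC by serial dilution in Mueller-Hinton broth tubes, pH adjusted to 5.0 with phosphate buffer. A standardized bacterial suspension was inoculated and incubated 16-18 h at 37 °C, and MIC was read as the lowest concentration with no visible growth. Zones were also measured in agar wells on seeded plates, with compounds in DMSO and a DMSO control, triplicate plates, 37 °C for 3-4 days.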

A further experiment concerns Aspergillus fumigatus. The experiment in a line: Antifungal activity against Aspergillus fumigatus NCIM 902. The settings on record: for MIC: Aspergillus fumigatus, NCIM 902. The experiment is classed as functional.
The next experiment has as its system Aspergillus flavus. Nature of the experiment: Antifungal activity against Aspergillus flavus NCIM 524. The settings on record: for MIC: Aspergillus flavus, NCIM 524. The experiment is classed as functional. The method in brief: (§2)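 Agar-well diffusion on Sabouraud agar at pH 5.7. Plates were lawned with a saline spore suspension (one loopful in 3 ml), decanted and dried 1 h at 37 °C. Compounds in DMSO went into punched wells, with a DMSO solvent control. Plates were run in triplicate and kept at 37 °C for 3-4 days, with inhibition-zone diameter as read-out.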

For a further experiment, the system named is Pseudomonas aeruginosa. The experiment in a line: Antibacterial activity against Pseudomonas aeruginosa ATCC 27853. The experiment is classed as functional. The settings on record: for MIC: Pseudomonas aeruginosa, ATCC 27853. In a few lines:
as §1

The next experiment deals with Talaromyces marneffei. Nature of the experiment: Antifungal activity against Penicillium marneffei. The class given is functional. The settings on record: for MIC: Talaromyces marneffei. In a few lines:
as §2

The subject of the next experiment is Staphylococcus aureus. Nature of the experiment: Antibacterial activity against Staphylococcus aureus ATCC 25923. The class given is functional. The settings on record: for MIC: Staphylococcus aureus, ATCC 25923. In a few lines:
as §1

Another experiment relates to Escherichia coli. Nature of the experiment: Antibacterial activity against Escherichia coli ATCC 25922. The class given is functional. The settings on record: for MIC: Escherichia coli, ATCC 25922. In a few lines: as §1
The test system of a further experiment is Trichophyton benhamiae. Nature of the experiment: Antifungal activity against Trichophyton mentagrophytes. The settings on record: for MIC: Trichophyton benhamiae. The experiment is classed as functional, Arthroderma benhamiae. In a few lines: as §2

In the case of `CCSc1ccc(OCc2nnc3n2N=C(c2ccc(O)c(C(N)=O)c2)CS3)cc1`, the “inhibition zone (IZ)” value with Klebsiella pneumoniae, with Aspergillus fumigatus, in the experiment with Aspergillus flavus, in the experiment on Pseudomonas aeruginosa, with Talaromyces marneffei and with Staphylococcus aureus was 16 mm in each case. The “inhibition zone (IZ)” value with Escherichia coli and with Trichophyton benhamiae was 16 mm in each case. Also, the minimal inhibitory concentration (MIC) against Klebsiella pneumoniae, against Aspergillus fumigatus, against Aspergillus flavus, in the experiment with Pseudomonas aeruginosa, in the experiment on Talaromyces marneffei and against Staphylococcus aureus was 6.25 µg/mL (≈ 14.2 µM) throughout. Also, the MIC with Escherichia coli and against Trichophyton benhamiae was 6.25 µg/mL (≈ 14.2 µM) in each case.
Take `CSc1ccc(OCc2nnc3n2N=C(c2ccc(Cl)cc2)CS3)cc1`: the “inhibition zone (IZ)” value in the experiment on Klebsiella pneumoniae, in the experiment with Aspergillus fumigatus, in the experiment on Aspergillus flavus, in the experiment on Pseudomonas aeruginosa, with Talaromyces marneffei and in the experiment with Staphylococcus aureus was 16 mm in each case. Also, the “inhibition zone (IZ)” value in the experiment on Escherichia coli and with Trichophyton benhamiae was 16 mm each time. Besides, the MIC in the experiment with Klebsiella pneumoniae, in the experiment with Aspergillus fumigatus, against Aspergillus flavus, with Pseudomonas aeruginosa, in the experiment on Talaromyces marneffei and against Staphylococcus aureus was 6.25 µg/mL (≈ 15.5 µM) each time. Moreover, the minimum inhibitory concentration (MIC) against Escherichia coli and in the experiment with Trichophyton benhamiae was 6.25 µg/mL (≈ 15.5 µM) each time.
For `CCSc1ccc(OCc2nnc3sc(-c4ccccc4)nn23)cc1`, the “inhibition zone (IZ)” value in the experiment with Klebsiella pneumoniae, with Aspergillus fumigatus, in the experiment on Aspergillus flavus, in the experiment on Pseudomonas aeruginosa, with Talaromyces marneffei and in the experiment on Staphylococcus aureus was 16 mm each time. For the same compound, the “inhibition zone (IZ)” value in the experiment with Escherichia coli and in the experiment with Trichophyton benhamiae was 16 mm each time. For the same compound, the MIC with Klebsiella pneumoniae, against Aspergillus fumigatus, in the experiment on Aspergillus flavus, with Pseudomonas aeruginosa, in the experiment on Talaromyces marneffei and against Staphylococcus aureus was 6.25 µg/mL (≈ 17 µM) in each case. The MIC in the experiment with Escherichia coli and with Trichophyton benhamiae was 6.25 µg/mL (≈ 17 µM) in each case.
On to `CS(=O)(=O)c1ccc(OCc2nnc3sc(-c4cccc(Cl)c4)nn23)cc1`, for which the “inhibition zone (IZ)” value is 11 mm in the experiment with Klebsiella pneumoniae; 11 mm in the experiment with Aspergillus fumigatus; 11 mm in the experiment on Aspergillus flavus; 11 mm in the experiment on Pseudomonas aeruginosa; under 10 mm in the experiment with Talaromyces marneffei; 11 mm in the experiment with Staphylococcus aureus. In addition, the “inhibition zone (IZ)” value in the experiment on Escherichia coli and in the experiment on Trichophyton benhamiae was 11 mm throughout. Besides, the MIC in the experiment on Klebsiella pneumoniae worked out at 12.5 µg/mL (≈ 29.7 µM); against Aspergillus fumigatus it was 12.5 µg/mL (≈ 29.7 µM); in the experiment on Aspergillus flavus, 12.5 µg/mL (≈ 29.7 µM); in the experiment on Pseudomonas aeruginosa, 12.5 µg/mL (≈ 29.7 µM); against Talaromyces marneffei, 25 µg/mL (≈ 59.4 µM); against Staphylococcus aureus, 12.5 µg/mL (≈ 29.7 µM). The MIC in the experiment on Escherichia coli and against Trichophyton benhamiae was 12.5 µg/mL (≈ 29.7 µM) each time.
In the case of `CSc1ccc(OCc2nnc3sc(-c4ccccc4Cl)nn23)cc1`, the “inhibition zone (IZ)” value in the experiment with Klebsiella pneumoniae, with Aspergillus fumigatus, in the experiment with Aspergillus flavus, in the experiment on Pseudomonas aeruginosa, in the experiment with Talaromyces marneffei and with Staphylococcus aureus was under 10 mm each time. Besides, the “inhibition zone (IZ)” value in the experiment with Escherichia coli and in the experiment on Trichophyton benhamiae was under 10 mm in each case. For the same compound, the MIC in the experiment on Klebsiella pneumoniae, against Aspergillus fumigatus, against Aspergillus flavus, in the experiment with Pseudomonas aeruginosa, in the experiment on Talaromyces marneffei and against Staphylococcus aureus was 25 µg/mL (≈ 64.3 µM) in each case. Besides, the minimal inhibitory concentration (MIC) against Escherichia coli and against Trichophyton benhamiae was 25 µg/mL (≈ 64.3 µM) each time.
